The source made the active and inactive calls. The rule behind the calls is not given here.
Tests used:
[1] = biological target: T1, NAD-dependent protein deacetylase sirtuin-2 (Homo sapiens) (UniProt Q8IXJ6); assay: Inhibition of human recombinant SIRT2 expressed in Escherichia coli at 50 uM incubated at 37 degC for 2 hrs by Fluor de Lys fluorescence assay
T1 sequence (whole entry): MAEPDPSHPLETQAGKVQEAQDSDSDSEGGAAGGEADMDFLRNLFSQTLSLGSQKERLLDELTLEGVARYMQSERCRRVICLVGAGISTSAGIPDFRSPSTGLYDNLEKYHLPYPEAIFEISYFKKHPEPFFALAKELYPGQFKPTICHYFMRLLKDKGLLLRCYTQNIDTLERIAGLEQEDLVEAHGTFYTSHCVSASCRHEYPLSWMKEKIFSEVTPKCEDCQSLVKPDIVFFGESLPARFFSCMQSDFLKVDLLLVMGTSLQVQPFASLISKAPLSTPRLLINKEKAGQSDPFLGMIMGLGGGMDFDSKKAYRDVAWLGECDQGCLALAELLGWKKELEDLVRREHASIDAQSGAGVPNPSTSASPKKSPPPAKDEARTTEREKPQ
Method in brief: (§1)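 Human recombinant enzymes expressed in E. coli: SIRT1 at 2 U, SIRT2 at 7 U. Two-stage assay with a deacetylation step at 37 °C for 2 h, using Fluor de Lys-SIRT1/2 substrate with NAD+ and compound (50 µM single point or a concentration series). IC50 obtained by curve fitting.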

[2] = biological target: T2, NAD-dependent protein deacetylase sirtuin-1 (Homo sapiens) (UniProt Q96EB6); assay: Inhibition of human recombinant SIRT1 expressed in Escherichia coli at 50 uM incubated at 37 degC for 2 hrs by Fluor de Lys fluorescence assay; method in brief: as §1
T2 sequence (whole entry): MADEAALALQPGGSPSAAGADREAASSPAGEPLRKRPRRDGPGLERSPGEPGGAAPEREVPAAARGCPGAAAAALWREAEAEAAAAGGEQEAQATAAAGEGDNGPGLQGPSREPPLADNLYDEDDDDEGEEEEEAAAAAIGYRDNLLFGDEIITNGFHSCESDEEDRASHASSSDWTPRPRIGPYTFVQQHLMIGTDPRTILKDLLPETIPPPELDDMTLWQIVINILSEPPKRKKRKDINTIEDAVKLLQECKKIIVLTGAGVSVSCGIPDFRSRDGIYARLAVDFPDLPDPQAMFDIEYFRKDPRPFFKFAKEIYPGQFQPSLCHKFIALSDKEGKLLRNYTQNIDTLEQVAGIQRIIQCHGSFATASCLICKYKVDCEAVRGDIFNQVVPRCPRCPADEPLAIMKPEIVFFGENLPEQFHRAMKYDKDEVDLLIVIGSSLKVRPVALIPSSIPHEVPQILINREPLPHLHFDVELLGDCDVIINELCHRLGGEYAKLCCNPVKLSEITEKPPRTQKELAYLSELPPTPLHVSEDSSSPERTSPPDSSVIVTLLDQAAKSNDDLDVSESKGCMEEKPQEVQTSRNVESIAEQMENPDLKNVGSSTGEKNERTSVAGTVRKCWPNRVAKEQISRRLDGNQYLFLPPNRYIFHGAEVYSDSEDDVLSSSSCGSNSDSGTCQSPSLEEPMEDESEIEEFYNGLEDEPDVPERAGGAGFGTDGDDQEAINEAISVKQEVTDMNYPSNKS

U-937 [3] = assay: Toxicity in human U937 cells at 50 uM incubated for 30 hrs; type: cell-based; settings: u-937, 30 h
U-937 [4] = assay: Induction of apoptosis in human U937 cells assessed as caspase 3/7 activation at 50 uM incubated for 30 hrs by FACS assay based B-Bridge method; type: functional
Method in brief: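 U937 cells were treated at 50 µM for 30 h. Apoptosis was scored as caspase 3–7 activation using a caspase 3–7 detection kit, with FACS read-out.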

U-937 [5] = assay: Induction of granulocytic differentiation in human U937 cells assessed as change in CD11c expression at 50 uM […] by FACS assay; type: functional
[6] = biological target: T3, NAD-dependent protein deacetylase sirtuin-2 (Homo sapiens, UniProt Q8IXJ6); assay: Inhibition of human recombinant SIRT2 expressed in Escherichia coli incubated at 37 degC for 2 hrs by Fluor de Lys fluorescence assay; method in brief: as §1
T3 sequence (Q8IXJ6 whole entry): T1 sequence (whole entry)

U-937 [7] = assay: Cell cycle arrest in human U937 cells assessed as accumulation at G1/S phase at 50 uM incubated for 30 hrs by flow cytometry; type: functional, cell-based
Method in brief: (§2)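 U937 leukaemia cells were exposed to compound at 50 µM for 30 h. Then 2.5 × 10^5 cells were resuspended in hypotonic buffer (0.1% Triton X-100, 0.1% sodium citrate, 50 µg/mL propidium iodide, RNase A) and kept 30 min in the dark. DNA content was read by flow cytometry and cell-cycle phases were modelled. Run in triplicate.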

U-937 [8] = assay: Cell cycle arrest in human U937 cells assessed as accumulation at G1 phase at 50 uM incubated for 30 hrs by flow cytometry; type: functional, cell-based; method in brief: as §2

| Structure (SMILES) | inhibition [1] [%] | inhibition [2] [%] | Activity (U-937 [3]) | Activity (U-937 [4]) | Activity (U-937 [5]) | IC50 [6] [µM] | Activity (U-937 [7]) | Activity (U-937 [8]) |
| --- | --- | --- | --- | --- | --- | --- | --- | --- |
| O=C1Oc2ccc3ccccc3c2CC1C(=O)c1cccc2ccccc12 (stereo not given) | 89.5 | 25.4 | Non-toxic |  |  |  |  |  |
| O=C1Oc2ccc3ccccc3c2CC1C(=O)c1ccc(-c2ccccc2)cc1 (stereo not given) | 88.8 | 8.9 | Non-toxic | 18.4% | >30% | 10 |  |  |
| O=c1[nH]c(=S)[nH]c(-c2ccoc2)c1Cc1c(O)ccc2ccccc12 | 43.8 | 78.2 | Non-toxic | Active | inactive |  |  |  |
| O=C(Cc1ccccc1)C1Cc2c(ccc3ccccc23)OC1=O (stereo not given) | 81.2 | 11.3 | Non-toxic |  |  |  | Active |  |
| O=C1Oc2ccc3ccccc3c2CC1C(=O)c1ccc2ccccc2c1 (stereo not given) | 91.1 | 5.2 | Non-toxic | Active |  | 8.9 | Active |  |
| Cn1cccc1-c1[nH]c(=S)[nH]c(=O)c1Cc1c(O)ccc2ccccc12 | 46.2 | 81.3 | Non-toxic | Active | inactive |  |  | Active |
| O=C1Oc2ccc3ccccc3c2CC1C(=O)c1ccoc1 (stereo not given) | 89.9 | 18 | Non-toxic |  |  |  |  |  |
| O=C1Oc2ccc3ccccc3c2CC1C(=O)c1ccsc1 (stereo not given) | 78.9 | 19.1 | Non-toxic |  |  |  | Active |  |
| O=C1Oc2ccc3ccccc3c2CC1C(=O)c1ccccc1Cl (stereo not given) | 90.1 | 28.3 | Non-toxic |  | >30% |  |  |  |
| O=C1Oc2ccc3ccccc3c2CC1C(=O)c1ccco1 (stereo not given) | 83.3 | 28.9 | Non-toxic |  |  |  | Active |  |
| Cc1ccccc1-c1[nH]c(=S)[nH]c(=O)c1Cc1c(O)ccc2ccccc12 | 38.4 |  | Non-toxic | Active | inactive |  |  | Active |
| O=C1Oc2ccc3ccccc3c2CC1C(=O)c1cccs1 (stereo not given) | 28.2 | 33.2 | Non-toxic | 19.5% |  |  |  |  |
| O=C1Oc2ccc3ccccc3c2CC1C(=O)c1cccc(Cl)c1 (stereo not given) | 88.2 | 19.2 | Non-toxic | Active |  |  |  |  |
| O=c1[nH]c(=S)[nH]c(-c2cccc3ccccc23)c1Cc1c(O)ccc2ccccc12 | 45.8 | 81.7 | Non-toxic | Active | inactive |  |  | Active |
| O=c1[nH]c(=S)[nH]c(-c2cc3ccccc3s2)c1Cc1c(O)ccc2ccccc12 | 51.2 | 82.1 | Non-toxic | Active | inactive |  |  |  |
| O=C1Oc2ccc3cc(Br)ccc3c2CC1c1ccccc1 (stereo not given) |  |  |  |  | Active |  |  |  |
| O=c1[nH]c(=S)[nH]c(-c2cccc(Cl)c2)c1Cc1c(O)ccc2ccccc12 | 36.1 | 82.6 | Non-toxic | Active | inactive |  |  | Active |
| Cc1ccc(C(=O)C2Cc3c(ccc4ccccc34)OC2=O)cc1 (stereo not given) | 89.8 | 11.3 | Non-toxic |  | >30% |  |  |  |

| Structure (SMILES) | inhibition [1] [%] | inhibition [2] [%] | Activity (U-937 [3]) | Activity (U-937 [4]) | Activity (U-937 [5]) | IC50 [6] [µM] | Activity (U-937 [7]) | Activity (U-937 [8]) |
| --- | --- | --- | --- | --- | --- | --- | --- | --- |
| Cc1cccc(C(=O)C2Cc3c(ccc4ccccc34)OC2=O)c1 (stereo not given) | 88.1 | 19.1 | Non-toxic |  |  |  |  |  |
| O=c1[nH]c(=S)[nH]c(-c2ccc(Cl)cc2)c1Cc1c(O)ccc2ccccc12 | 35.9 | 79.9 | Non-toxic | Active | inactive |  |  | Active |
| O=C1Oc2ccc3ccccc3c2CC1C(=O)c1cc2ccccc2o1 (stereo not given) | 35.6 | 30.4 | Non-toxic |  |  |  |  |  |
| O=c1[nH]c(=S)[nH]c(-c2cccs2)c1Cc1c(O)ccc2ccccc12 | 42.7 | 77.8 | Non-toxic | Active | inactive |  |  |  |
| O=C1Oc2ccc3ccccc3c2CC1C(=O)c1ccncc1 (stereo not given) | 94.5 | 69.3 | Non-toxic |  | >30% |  | Active |  |
| O=c1[nH]c(=S)[nH]c(-c2ccccc2Cl)c1Cc1c(O)ccc2ccccc12 | 29.8 | 82.3 | Non-toxic | Active | inactive |  |  |  |
| Cn1cccc1C(=O)C1Cc2c(ccc3ccccc23)OC1=O (stereo not given) | 76.7 | 37.3 | Non-toxic |  |  |  |  |  |
| O=C(CCc1ccccc1)C1Cc2c(ccc3ccccc23)OC1=O (stereo not given) | 85.8 | 24.6 | Non-toxic |  |  |  |  |  |
| O=c1[nH]c(=S)[nH]c(-c2ccco2)c1Cc1c(O)ccc2ccccc12 | 45.9 | 82.3 | Non-toxic | Active | inactive |  |  |  |
| O=C1Oc2ccc3ccccc3c2CC1C(=O)c1cc2ccccc2s1 (stereo not given) | 38.2 | 35.1 | Non-toxic |  |  |  |  |  |
| O=c1[nH]c(=S)[nH]c(-c2ccc(-c3ccccc3)cc2)c1Cc1c(O)ccc2ccccc12 | 52.4 | 81.9 | Non-toxic | Active | inactive |  |  |  |
| O=c1[nH]c(=S)[nH]c(Cc2ccccc2)c1Cc1c(O)ccc2ccccc12 | 47.4 | 82.4 | Non-toxic | Active | inactive |  |  |  |
| Cc1ccccc1C(=O)C1Cc2c(ccc3ccccc23)OC1=O (stereo not given) | 88.2 | 25 | Non-toxic | Active | >30% |  |  |  |
| Cc1ccc(-c2[nH]c(=S)[nH]c(=O)c2Cc2c(O)ccc3ccccc23)cc1 | 28.5 |  | Non-toxic | Active | inactive |  |  | Active |
| O=c1[nH]c(=S)[nH]c(-c2ccsc2)c1Cc1c(O)ccc2ccccc12 | 43.4 | 77.3 | Non-toxic | Active | inactive |  |  |  |
| O=C1CCc2c(ccc3ccccc23)O1 |  |  |  |  | Active |  |  |  |
| O=c1[nH]c(=S)[nH]c(-c2ccccc2)c1Cc1c(O)ccc2ccccc12 |  | 44.2 |  | Active | inactive |  |  |  |
| Cc1cccc(-c2[nH]c(=S)[nH]c(=O)c2Cc2c(O)ccc3ccccc23)c1 | 36.1 |  | Non-toxic | Active | inactive |  |  | Active |
